Test [1] concerns the target T1, Serine protease 1 (Bos taurus, UniProt P00760).
T1 sequence (P00760 whole entry): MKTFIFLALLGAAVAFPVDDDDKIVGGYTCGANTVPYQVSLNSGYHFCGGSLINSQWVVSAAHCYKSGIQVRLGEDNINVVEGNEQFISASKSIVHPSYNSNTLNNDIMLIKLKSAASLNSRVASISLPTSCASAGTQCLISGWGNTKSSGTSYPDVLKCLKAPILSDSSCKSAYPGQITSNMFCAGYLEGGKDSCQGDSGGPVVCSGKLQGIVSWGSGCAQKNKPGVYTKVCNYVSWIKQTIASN
Briefly: Inhibition of trypsin with benzoyl-L-arginine ethyl ester as substrate; […].

Test [2] concerns the target T2, Prothrombin (Bos taurus, UniProt P00735). Briefly: Inhibition of thrombin with benzoyl-Phe-Val-arginine- p-nitroanilide as substrate. An outline of the steps:
(§1)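 Bovine plasma thrombin (19.7 NIH units/mL stock) in 0.01 M Tris pH 8.0, preincubated ± inhibitor 2.5 min at 37 °C. Benzoyl-Phe-Val-Arg p-nitroanilide (0.0005 M stock in 6.8% DMSO/buffer) initiated; A405 change over 1 min. Percent inhibition at ≥4 concentrations (≥3 repeats) plotted against log concentration for IC50.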

The target of test [3] is T3, Cathepsin B (Bos taurus, UniProt P07688). Briefly: Inhibition of cathepsin B with Cbz-L-lysine-p-nitrophenyl ester as substrate. An outline of the steps:
(§2)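 Bovine spleen cathepsin B stock (0.163 mg/mL) in 0.10 M sodium phosphate pH 6.0 with 0.10 mg/mL DTT. Diluted in 0.10 M phosphate pH 6.0, preincubated ± inhibitor 2.5 min at 30 °C. Started with Nα-Cbz-L-lysine p-nitrophenyl ester (0.0024 M stock); A405 change over 1 min. IC50 from % inhibition vs log[inhibitor], ≥4 concentrations in ≥3 repeats. NA means ≤25% activity loss at 100 µM or more.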

Test [4] concerns the target T4, Plasma kallikrein (Homo sapiens, UniProt P03952). Briefly: Inhibition of kallikrein with benzoyl-L-arginine ethyl ester as substrate.
In test [5] the target is T5, Plasminogen (Bos taurus, UniProt P06868). Briefly: Inhibition of plasmin with Val-L-Leu-L-lysine-p-nitroanilide as substrate. An outline of the steps: (§3)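 Bovine plasma plasmin (6.24 mg/mL stock) in 0.45 M Tris pH 8.0 with 0.011 M NaCl, preincubated ± inhibitor 2.5 min at 37 °C. Reaction started with D-Val-L-Leu-L-Lys p-nitroanilide (0.0031 M stock); A405 change over 1 min. IC50 read from % inhibition vs log[inhibitor], ≥4 concentrations, each ≥3 times. NA: ≥100 µM lowers activity ≤25%.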

For test [6], the target named is T1, Serine protease 1. As to the kind of experiment: Inhibition of trypsin with benzoyl-L-arginine ethyl ester as substrate.
In test [7] the target is T2, Prothrombin. As to the kind of experiment: Inhibition of thrombin with benzoyl-Phe-Val-arginine- p-nitroanilide as substrate; Not significantly active. An outline of the steps:
as §1

For test [8], the target named is T4, Plasma kallikrein. Briefly: Inhibition of kallikrein with benzoyl-L-arginine ethyl ester as substrate; Not significantly active.
The target in test [9] is T5, Plasminogen. As to the kind of experiment: Inhibition of plasmin with Val-L-Leu-L-lysine-p-nitroanilide; Not significantly active. An outline of the steps: as §3
In test [10] the target is T3, Cathepsin B. Briefly: Inhibition of cathepsin B with Cbz-L-lysine-p-nitrophenyl ester; Not significantly active. An outline of the steps:
as §2

Where a SMILES comes first, the peptide text is derived from it.

T4 sequence (P03952 20-390 limits assumed): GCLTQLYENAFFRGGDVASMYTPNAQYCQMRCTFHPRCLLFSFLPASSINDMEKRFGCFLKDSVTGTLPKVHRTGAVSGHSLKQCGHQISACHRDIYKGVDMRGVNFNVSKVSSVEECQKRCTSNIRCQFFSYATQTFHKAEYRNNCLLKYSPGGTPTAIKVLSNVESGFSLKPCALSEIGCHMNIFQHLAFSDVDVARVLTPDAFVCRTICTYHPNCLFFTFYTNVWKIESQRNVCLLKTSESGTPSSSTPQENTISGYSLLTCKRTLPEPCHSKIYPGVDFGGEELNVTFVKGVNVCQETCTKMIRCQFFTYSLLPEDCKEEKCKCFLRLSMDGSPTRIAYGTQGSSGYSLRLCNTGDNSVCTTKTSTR
T4 sequence (P03952 391-638 limits assumed): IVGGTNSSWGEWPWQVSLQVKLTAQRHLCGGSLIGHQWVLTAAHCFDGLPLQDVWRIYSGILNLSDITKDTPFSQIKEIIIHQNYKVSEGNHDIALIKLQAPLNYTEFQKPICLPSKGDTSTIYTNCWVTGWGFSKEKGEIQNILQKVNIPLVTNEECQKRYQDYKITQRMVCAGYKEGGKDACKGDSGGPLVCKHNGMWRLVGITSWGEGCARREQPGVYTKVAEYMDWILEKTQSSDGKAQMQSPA
T5 sequence (P06868 104-583 limits assumed): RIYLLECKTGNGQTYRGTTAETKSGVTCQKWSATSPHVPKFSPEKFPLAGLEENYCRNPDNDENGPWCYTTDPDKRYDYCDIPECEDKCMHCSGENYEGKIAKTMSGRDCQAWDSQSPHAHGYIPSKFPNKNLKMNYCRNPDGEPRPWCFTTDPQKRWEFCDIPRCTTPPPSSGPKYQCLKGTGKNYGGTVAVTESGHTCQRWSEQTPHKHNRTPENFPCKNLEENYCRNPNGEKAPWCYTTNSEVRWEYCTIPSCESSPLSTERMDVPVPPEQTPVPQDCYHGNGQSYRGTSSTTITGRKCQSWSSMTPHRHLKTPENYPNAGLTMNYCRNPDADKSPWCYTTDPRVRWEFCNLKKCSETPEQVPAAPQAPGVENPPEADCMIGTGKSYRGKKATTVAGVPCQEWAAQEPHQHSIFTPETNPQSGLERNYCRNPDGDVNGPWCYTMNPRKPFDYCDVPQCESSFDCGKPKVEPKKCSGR
T5 sequence (P06868 584-812 limits assumed): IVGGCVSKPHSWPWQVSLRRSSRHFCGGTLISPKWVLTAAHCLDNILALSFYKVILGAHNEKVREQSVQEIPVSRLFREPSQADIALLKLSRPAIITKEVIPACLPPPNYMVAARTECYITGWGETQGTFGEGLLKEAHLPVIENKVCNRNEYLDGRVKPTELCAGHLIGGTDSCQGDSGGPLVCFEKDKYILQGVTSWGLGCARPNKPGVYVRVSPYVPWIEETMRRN

The term IC50 denotes the midpoint of a concentration-inhibition curve. High values mean weaker potency in that assay, low ones greater potency in that assay. With `CC(=O)N[C@@H](Cc1ccc(O)cc1)C(=O)N[C@@H](CC(C)C)C(=O)N[C@H](C=O)CCCN=C(N)N` (Ac-Tyr-Leu-Arg-aldehyde), the IC50 entry in [1] was “Not Active”; in test [2], 35 µM; in [3] it was 22 µM; in test [4], 26 µM; in test [5], 78 µM.
As for `CC(=O)N[C@@H](Cc1ccccc1)C(=O)N[C@H](C(=O)N[C@H](C=O)CCCN=C(N)N)C(C)C` (Ac-Phe-Val-Arg-aldehyde), the half-inhibitory concentration (IC50) in test [6] was found to be 12 µM; in test [2] it was 1.8 µM; in [3] it was 0.039 µM; in test [4], 28 µM; in test [5] it was 2.2 µM.
`CC[C@H](C)[C@H](NC(C)=O)C(=O)N[C@@H](CC(C)C)C(=O)N[C@H](C=O)CCCCN` (Ac-Ile-Leu-Lys-aldehyde): the IC50 entry was “Not Active” in test [7]; “Not Active” in [1]; “Not Active” in test [8]; 2 µM in test [3]; 17 µM in test [5].
In the case of `CC(=O)N[C@H](C(=O)N[C@@H](CC(C)C)C(=O)N[C@H](C=O)CCCCN)C(C)C` (Ac-Val-Leu-Lys-aldehyde), the 50% inhibitory concentration (IC50) result is “Not Active” in test [7]; “Not Active” in [1]; “Not Active” in test [9]; “Not Active” in [8]; 28 µM in test [3].
`CC(=O)N[C@H](C(=O)N[C@@H](CC(C)C)C(=O)N[C@H](C=O)CCCN=C(N)N)C(C)C` (Ac-Val-Leu-Arg-aldehyde): the concentration for half-maximal inhibition (IC50) was found to be 130 µM in test [6]; 170 µM in [2]; 100 µM in test [3]; 19 µM in test [4]; 65 µM in test [5].
Turning to `CC(=O)N[C@@H](CC(C)C)C(=O)N[C@H](C(=O)N[C@H](C=O)CCCCN)C(C)C` (Ac-Leu-Val-Lys-aldehyde), the half-inhibitory concentration (IC50) in [6] was 45 µM; in test [8], “Not Active”; in test [2] it was 140 µM; in test [3] it was 0.004 µM; in [5] it was 13 µM.
Consider `CC(=O)N[C@@H](Cc1ccccc1)C(=O)N[C@@H](CC(C)C)C(=O)N[C@H](C=O)CCCN=C(N)N` (Ac-Phe-Leu-Arg-aldehyde), for which the IC50 is 37 µM in [6]; 71 µM in [2]; 1.5 µM in [3]; 16 µM in test [4]; 7.7 µM in test [5].
With `CC(=O)N[C@@H](CC(C)C)C(=O)N[C@@H](Cc1ccccc1)C(=O)N[C@H](C=O)CCCN=C(N)N` (Ac-Leu-Phe-Arg-aldehyde), the half-inhibitory concentration (IC50) result in [1] is “Not Active”; in [2], 8.2 µM; in test [3], 1.1 µM; in test [4] it was 41 µM; in test [5], 3.6 µM.
Take `CC(=O)N[C@@H](CC(C)C)C(=O)N[C@@H](CC(C)C)C(=O)N[C@H](C=O)CCCNC(=N)N` [LEUPEPTIN]: the IC50 in test [6] is 8.1 µM; in test [2] it was 12 µM; in [3] it was 0.31 µM; in test [4], 40 µM; in test [5], 3.7 µM.
With `CC(=O)N[C@@H](CC(C)C)C(=O)N[C@@H](Cc1ccccc1)C(=O)N[C@H](C=O)CCCCN` (Ac-Leu-Phe-Lys-aldehyde), the IC50 result in [7] was “Not Active”; in test [1] it was “Not Active”; in test [9], “Not Active”; in test [8], “Not Active”; in test [3] it was 0.1 µM.
In the case of `CC[C@H](C)[C@H](NC(C)=O)C(=O)N[C@@H](CC(C)C)C(=O)N[C@H](C=O)CCCN=C(N)N` (Ac-Ile-Leu-Arg-aldehyde), the IC50 entry in test [1] is “Not Active”; in test [2] it was 94 µM; in test [4], 54 µM; in [10], “Not Active”; in test [5] it was 67 µM.
On to `CC(=O)N[C@@H](Cc1ccccc1)C(=O)N[C@@H](CC(C)C)C(=O)N[C@H](C=O)CCCCN` (Ac-Phe-Leu-Lys-aldehyde), for which the IC50 result was “Not Active” in test [7]; “Not Active” in test [1]; “Not Active” in [9]; “Not Active” in [8]; 18 µM in test [3].
With `CC[C@H](C)[C@H](NC(=O)[C@H](CC(C)C)NC(C)=O)C(=O)N[C@H](C=O)CCCN=C(N)N` (Ac-Leu-Ile-Arg-aldehyde), the IC50 in test [6] came out at 9.1 µM; in test [2], 18 µM; in test [3], 0.15 µM; in [4], 35 µM; in test [5], 11 µM.
For `CC(=O)N[C@@H](CC(C)C)C(=O)N[C@@H](CC(C)C)C(=O)N[C@H](C=O)CCCCN` (Ac-Leu-Leu-Lys-aldehyde), the 50% inhibitory concentration (IC50) result in [7] was “Not Active”; in test [1], “Not Active”; in [8], “Not Active”; in [3], 0.13 µM; in [5], 18 µM.
On to `CC(=O)N[C@@H](CC(C)C)C(=O)N[C@H](C(=O)N[C@H](C=O)CCCN=C(N)N)C(C)C` (Ac-Leu-Val-Arg-aldehyde), for which the IC50 result is “Not Active” in test [7]; “Not Active” in test [1]; “Not Active” in test [9]; 130 µM in [3]; 16 µM in test [4].
As to `CC(=O)N[C@@H](CC(C)C)C(=O)N[C@@H](Cc1ccc(O)cc1)C(=O)N[C@H](C=O)CCCN=C(N)N` (Ac-Leu-Tyr-Arg-aldehyde), the concentration for half-maximal inhibition (IC50) entry in test [1] is “Not Active”; in test [2] it was 66 µM; in test [3] it was 1.6 µM; in test [4], 25 µM; in test [5], 5.6 µM.

For the origin of these results see ChEMBL document CHEMBL1126640, “Inhibition studies of some serine and thiol proteinases by new leupeptin analogues” (J Med Chem, 1993).
